9 molecules from ChEMBL document CHEMBL1667831, “Synthesis and biological evaluation of 2-aminoimidazole/carbamate hybrid anti-biofilm and anti-microbial agents” (Bioorg Med Chem Lett, 2011) can be followed below.

The IC50 is the midpoint of a concentration-inhibition curve. High values mean weaker potency, low ones greater potency. The MIC is the least concentration at which growth counts as inhibited. A lower MIC goes with a more susceptible organism. Broadly, the EC50 is the concentration needed to bring the measured effect to its halfway point.

Series [1] has as its system Pseudomonas aeruginosa. In words: Antibiofilm activity against Pseudomonas aeruginosa PA14. In kind it is functional, organism-based. The method, boiled down: (§1)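 Crystal violet reporter assay of biofilm formation, run as a dose-response. IC50 is the concentration inhibiting 50% of biofilm formation. Highest concentration tested 200 µM.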
Series [2] has as its system Acinetobacter baumannii. Description: Antibiofilm activity against Acinetobacter baumannii ATCC 19606. In kind it is functional, organism-based. Conditions: ATCC 19606 = CIP 70.34 = JCM 6841. The method, boiled down: as §1
The subject of series [3] is Staphylococcus aureus. Description: Antibacterial activity against methicillin-resistant Staphylococcus aureus. In kind it is functional. The method, boiled down:
(§2)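 MIC, the minimum inhibitory concentration, measured against planktonic bacteria.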

Series [4] concerns Staphylococcus aureus. In words: Antibacterial activity against Staphylococcus aureus ATCC 29213. In kind it is functional. The method, boiled down:
as §2

Series [5] concerns Pseudomonas aeruginosa. Description: Antibacterial activity against Pseudomonas aeruginosa PA14. Type of series: functional.
In series [6] the test system is Acinetobacter baumannii. In words: Antibacterial activity against Acinetobacter baumannii ATCC 19606. Type of series: functional. Conditions: ATCC 19606 = CIP 70.34 = JCM 6841. The procedure, abridged: as §2
Series [7] concerns Acinetobacter baumannii. Description: Antibacterial activity against multi-drug resistant Acinetobacter baumannii ATCC BAA-1605. Type of series: functional. The method, boiled down: as §2
In series [8] the test system is Staphylococcus aureus. In words: Antibiofilm activity against methicillin-resistant Staphylococcus aureus assessed as biofilm dispersal. In kind it is functional, organism-based. The procedure, abridged:
(§3)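 Dispersal of pre-formed biofilms, tested in dose-response. The value reported is EC50.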

Series [9] concerns Staphylococcus aureus. Description: Antibiofilm activity against Staphylococcus aureus ATCC 29213 assessed as biofilm dispersal. Type of series: functional, organism-based. The procedure, abridged: as §3
Series [10] has as its system Acinetobacter baumannii. In words: Antibiofilm activity against Acinetobacter baumannii ATCC 19606 assessed as biofilm dispersal. The following applies: ATCC 19606 = CIP 70.34 = JCM 6841. In kind it is functional, organism-based. The method, boiled down: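 Dispersal of pre-formed A. baumannii biofilms, run as a dose-response. EC50 values are reported for dispersal.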

Series [11] in a line: Cytotoxicity against sheep RBC assessed hemolysis. In kind it is cell-based, Ovis aries, Erythrocyte. The following applies: sheep red blood cells, read-out: HD50 (the source's name). The method, boiled down: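 Red blood cell hemolysis assay using defibrinated sheep blood. HD50 is the concentration at which 50% hemolysis is observed.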
The subject of series [12] is Staphylococcus aureus. In words: Antibiofilm activity against methicillin-resistant Staphylococcus aureus. Type of series: functional, organism-based. The method, boiled down:
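Biofilm inhibition dose-response study. Biofilm formation is quantified with a crystal violet reporter assay. IC50 is the concentration that inhibits 50% of biofilm formation.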

For the molecule `CC(C)[C@@H]1CC[C@@H](C)C[C@H]1OC(=O)N(CCCCCCc1cn(CCCCCc2c[nH]c(N)n2)nn1)CCc1ccccn1.Cl`, the IC50 with Pseudomonas aeruginosa [1] was > 200 µM; with Acinetobacter baumannii [2], 19.2 µM. For the same molecule, the MIC with Staphylococcus aureus [3] is 8 mg/L; against Staphylococcus aureus [4] it was 4 mg/L; against Pseudomonas aeruginosa [5], > 128 mg/L; against Acinetobacter baumannii [6], 16 mg/L; against Acinetobacter baumannii [7], 16 mg/L. The 50% effective concentration (EC50) in the series on Staphylococcus aureus [8] is > 200 µM; with Staphylococcus aureus [9], > 200 µM; in the series on Acinetobacter baumannii [10] it was 37.5 µM. Besides, the HC50 in series [11] was 93.8 µM.

With `CC(C)[C@@H]1CC[C@@H](C)C[C@H]1OC(=O)N(CCCCCCc1cn(CCCCCCc2c[nH]c(N)n2)nn1)CCc1ccccn1.Cl`, the values for the 50% inhibitory concentration (IC50) in the series with Pseudomonas aeruginosa [1] and with Acinetobacter baumannii [2] were > 200 µM and 18.4 µM, respectively. The MIC against Staphylococcus aureus [3] is 4 mg/L; with Staphylococcus aureus [4], 4 mg/L; in the series on Pseudomonas aeruginosa [5], > 128 mg/L; against Acinetobacter baumannii [6], 32 mg/L; against Acinetobacter baumannii [7], > 128 mg/L. The HC50 in [11] turned out to be 46 µM.

With `CC(C)[C@@H]1CC[C@@H](C)C[C@H]1OC(=O)N(CCCCCCc1cn(CCCCCCCc2c[nH]c(N)n2)nn1)CCc1ccccn1.Cl`, the concentration for half-maximal inhibition (IC50) is > 200 µM with Pseudomonas aeruginosa [1] and 16.7 µM with Acinetobacter baumannii [2]. The minimum inhibitory concentration (MIC) against Staphylococcus aureus [3] was 4 mg/L; against Staphylococcus aureus [4] it was 4 mg/L; in the series on Pseudomonas aeruginosa [5], > 128 mg/L; against Acinetobacter baumannii [6], > 128 mg/L; in the series on Acinetobacter baumannii [7], > 128 mg/L. Besides, the concentration for a half-maximal effect (EC50) worked out at 38.1 µM in the series on Staphylococcus aureus [8], 32.5 µM in the series with Staphylococcus aureus [9] and 20.6 µM in the series on Acinetobacter baumannii [10]. Moreover, the HC50 in series [11] came to 42.7 µM.

On to `CC(C)[C@@H]1CC[C@@H](C)C[C@H]1OC(=O)NCCCCCc1c[nH]c(N)n1.Cl`, for which the IC50 is 18 µM in the series on Pseudomonas aeruginosa [1] and 19.2 µM in the series with Acinetobacter baumannii [2]. For the same molecule, the MIC against Staphylococcus aureus [3], in the series with Staphylococcus aureus [4], with Pseudomonas aeruginosa [5], in the series with Acinetobacter baumannii [6] and against Acinetobacter baumannii [7] was 32 mg/L each time. The HC50 in series [11] is 464 µM.

In turn, `CC(C)[C@@H]1CC[C@@H](C)C[C@H]1OC(=O)NCCCCCCc1c[nH]c(N)n1.Cl` came in with a half-inhibitory concentration (IC50) in the series with Pseudomonas aeruginosa [1] of 18 µM. Besides, the minimum inhibitory concentration (MIC) against Staphylococcus aureus [3] worked out at 8 mg/L; against Staphylococcus aureus [4], 8 mg/L; against Pseudomonas aeruginosa [5] it was 64 mg/L; with Acinetobacter baumannii [6], 16 mg/L; against Acinetobacter baumannii [7] it was 16 mg/L. In addition, the HC50 in series [11] was determined as 229 µM.

`CC(C)[C@@H]1CC[C@@H](C)C[C@H]1OC(=O)NCCCCCCCc1c[nH]c(N)n1.Cl`: it took 16.7 µM to reach half-maximal inhibition with Acinetobacter baumannii [2] (IC50). For the same molecule, the MIC in the series on Staphylococcus aureus [3] is 8 mg/L; in the series with Staphylococcus aureus [4], 8 mg/L; against Pseudomonas aeruginosa [5] it was 64 mg/L; in the series with Acinetobacter baumannii [6], 8 mg/L; with Acinetobacter baumannii [7], 8 mg/L. Moreover, the results for the EC50 with Staphylococcus aureus [8], in the series on Staphylococcus aureus [9] and in the series with Acinetobacter baumannii [10] were 53.5 µM, 38.8 µM and 68.3 µM, respectively. Moreover, in [11], the HC50 worked out at 474 µM.

Consider `CC(C)[C@@H]1CC[C@@H](C)C[C@H]1OC(=O)NCCn1cc(CCCCCc2c[nH]c(N)n2)nn1.Cl`, for which the IC50 with Staphylococcus aureus [12] came out at 29.9 µM; in the series with Pseudomonas aeruginosa [1] it was 58.7 µM; in the series with Acinetobacter baumannii [2], 94.9 µM. Moreover, the MIC against Staphylococcus aureus [3] is 64 mg/L; in the series on Staphylococcus aureus [4] it was 16 mg/L; with Pseudomonas aeruginosa [5] it was > 128 mg/L; with Acinetobacter baumannii [6], 64 mg/L; with Acinetobacter baumannii [7], 128 mg/L. For the same molecule, the HC50 in series [11] was found to be 474 µM.

For `CC(C)[C@@H]1CC[C@@H](C)C[C@H]1OC(=O)NCCCn1cc(CCCCCc2c[nH]c(N)n2)nn1.Cl`, the IC50 in the series with Staphylococcus aureus [12] was determined as 20.5 µM; with Pseudomonas aeruginosa [1] it was 40.3 µM. In addition, the MIC against Staphylococcus aureus [3] is 16 mg/L; against Staphylococcus aureus [4], 16 mg/L; in the series on Pseudomonas aeruginosa [5] it was 64 mg/L; with Acinetobacter baumannii [6], 64 mg/L; against Acinetobacter baumannii [7] it was 64 mg/L. Also, the HC50 in series [11] worked out at 318 µM.

`CC(=O)NCCCCCCc1cn(CCCCCc2c[nH]c(N)n2)nn1.Cl`: the IC50 with Staphylococcus aureus [12], in the series with Pseudomonas aeruginosa [1] and in the series on Acinetobacter baumannii [2] was > 200 µM each time. Moreover, the minimal inhibitory concentration (MIC) with Staphylococcus aureus [3], in the series with Staphylococcus aureus [4], against Pseudomonas aeruginosa [5], against Acinetobacter baumannii [6] and in the series on Acinetobacter baumannii [7] was > 128 mg/L in each case. Besides, the HC50 in series [11] is > 800 µM.
